# Measurements reported in ChEMBL document CHEMBL1275496, “In vivo pharmacodynamic target investigation for micafungin against Candida albicans and C. glabrata in a neutropenic murine candidiasis model” (Antimicrob Agents Chemother, 2008).
# *1 amine or outer side, *2 acyl side, *3 side chain or, on linkers, in order; H or OH if unused. Where a SMILES comes first, the peptide text is derived from it. Bridges are numbered along the chain shown (N, C = ends). [ ]: non-standard residue; d: D form. The star is where a group is joined. hTyr(3S-OH,4S-OH,3'-OSO3H) = N[C@H](C(=O)O)[C@H](O)[C@@H](O)c1ccc(O)c(OS(=O)(=O)O)c1; Orn(4R-OH,5R-OH) = O=C([C@H](C[C@@H](O)[C@@H](O)N[*:3])N[*:1])[*:2]; Pro(3S-OH,4S-Me) = C[C@H]1CN[C@H](C(=O)O)[C@H]1O; X1 = CCCCCOc1ccc(-c2cc(-c3ccc(C(=O)*)cc3)no2)cc1; Gln(3R-OH) = NC(=O)C[C@@H](O)[C@H](N)C(=O)O; Hyp = O=C(O)[C@@H]1C[C@@H](O)CN1
# Legend:
# [1] = Ratio of fAUC in ICR/Swiss neutropenic mouse at static dose of 2.53 mg/kg, ip after 24 hrs to MIC for Candida albicans isolate 98-17; assay type: functional; conditions: route intraperitoneal
# [2] = Ratio of AUC in ICR/Swiss neutropenic mouse at 1-Log kill dose of 4.08 mg/kg, ip after 24 hrs to MIC for Candida albicans isolate K1; assay type: functional; conditions: route intraperitoneal
# [3] = Ratio of AUC in ICR/Swiss neutropenic mouse at 1-Log kill dose of 3.77 mg/kg, ip after 24 hrs to MIC for Candida glabrata isolate 35315; assay type: functional; conditions: route intraperitoneal
# [4] = Ratio of AUC in ICR/Swiss neutropenic mouse at 1-Log kill dose of 1.40 mg/kg, ip after 24 hrs to MIC for Candida glabrata isolate 33609; assay type: functional; conditions: dose 1.4 mg/kg; route intraperitoneal
# [5] = Ratio of fAUC in ICR/Swiss neutropenic mouse at 1-Log kill dose of 1.69 mg/kg, ip after 24 hrs to MIC for Candida glabrata isolate 32930; assay type: functional; conditions: route intraperitoneal
# Nakaseomyces glabratus [6] = experiment: Antifungal activity against Candida glabrata isolate 5592 by CLSI method; assay type: functional
# In short: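 Broth microdilution MIC per CLSI M27-A2. Two endpoints were read against the drug-free control well: partial inhibition (M1, CLSI recommended) and complete inhibition (M2). Tests were run in duplicate on four separate occasions, and the value is the mean.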
# [7] = Half life in Candida infected ICR/Swiss neutropenic mouse at 80 mg/kg, ip; assay type: ADME, organism-based; set-up: dose 80 mg/kg, route intraperitoneal; conditions: in vivo
# In short: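 Single intraperitoneal micafungin doses (80, 20, 5 mg/kg in 0.2 ml, 0.15 M NaCl) given to infected neutropenic mice. Serum was taken from 3 mice per time point at 1, 2, 4, 6, 8, 12, 24 and 48 h. Drug was measured by microbiologic assay with C. albicans K1 (LLOQ 0.12 μg/ml). Noncompartmental analysis; half-life by nonlinear least squares; AUC by trapezoidal rule.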
# Nakaseomyces glabratus [8] = experiment: Fungistatic activity against Candida glabrata isolate 35315 infected in ICR/Swiss neutropenic mouse after 24 hrs; assay type: functional
# In short: (§1)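 Neutropenic female ICR/Swiss mice received cyclophosphamide sc at 150 mg/kg on day −4, 100 mg/kg on day −1 and 100 mg/kg on day +2. Mice were infected iv via the tail vein, and ip micafungin in 0.15 M NaCl started 2 h later. Six dose levels from 0.078 to 80 mg/kg/24 h were given q24h for 4 days, 3 mice per dose. Kidney CFU were counted at 96 h. The static dose was derived from a sigmoid Emax (Hill) fit.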
# Nakaseomyces glabratus [9] = experiment: Fungistatic activity against Candida glabrata isolate 5376 infected in ICR/Swiss neutropenic mouse after 24 hrs; assay type: functional; in short: as §1
structure (smiles),measurement,setting,value
"CCCCCOc1ccc(-c2cc(-c3ccc(C(=O)N[C@H]4C[C@@H](O)[C@@H](O)NC(=O)[C@@H]5[C@@H](O)[C@@H](C)CN5C(=O)[C@H]([C@H](O)CC(N)=O)NC(=O)[C@H]([C@H](O)[C@@H](O)c5ccc(O)c(OS(=O)(=O)O)c5)NC(=O)[C@@H]5C[C@@H](O)CN5C(=O)[C@H]([C@@H](C)O)NC4=O)cc3)no2)cc1 [MICAFUNGIN] (X1-[Orn(4R-OH,5R-OH)]T[Hyp][hTyr(3S-OH,4S-OH,3'-OSO3H)][Gln(3R-OH)][Pro(3S-OH,4S-Me)]; lactam 1-C)",fAUC/MIC,[1],5.9
same,RatioAUC/MIC,[2],7533
same,RatioAUC/MIC,[3],1733
same,RatioAUC/MIC,[4],2600
same,fAUC/MIC,[5],7.8
same,MIC,Nakaseomyces glabratus [6],0.03 µg/mL
same,MIC50,Nakaseomyces glabratus [6],0.016 µg/mL
same,half-life,[7],16 h
same,Activity,Nakaseomyces glabratus [8],2.4 mg/kg
same,Activity,Nakaseomyces glabratus [9],0.9 mg/kg
